ChEMBL document CHEMBL1772998, “Cytotoxic clerodane diterpenes from Casearia rupestris” (J Nat Prod, 2011)

Key:
Assay type in all cases: functional, cell-based
HL-60 = assay: Cytotoxicity against human HL60 cells after 72 hrs by MTT assay; settings: HL-60, 72 h
Method in brief: (§1)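 Cells grown in RPMI 1640 with 10% FBS, 2 mM glutamine, streptomycin and penicillin at 37 C, 5% CO2. Seeded at 10^5 cells/well (adherent) or 0.3 × 10^6 cells/well (suspension). After 24 h, compounds in DMSO (0.39-25 μg/mL) added; doxorubicin (0.01-0.58 μg/mL) as positive control. After 69 h, MTT 0.5 mg/mL for 3 h. Formazan dissolved in DMSO, A595 read, IC50 by nonlinear regression.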

SF-295 = assay: Cytotoxicity against human SF295 cells after 72 hrs by MTT assay; settings: SF-295, 72 h; method in brief: as §1
MDA-MB-435 = assay: Cytotoxicity against human MDA-MB-435 cells after 72 hrs by MTT assay; settings: MDA-MB-435, 72 h; method in brief: as §1
HCT-8 = assay: Cytotoxicity against human HCT8 cells after 72 hrs by MTT assay; settings: HCT-8, 72 h; method in brief: as §1

| SMILES | IC50 (HL-60) | IC50 (SF-295) | IC50 (MDA-MB-435) | IC50 (HCT-8) |
| --- | --- | --- | --- | --- |
| COc1cccc2c1C(=O)c1c(O)c3c(c(O)c1C2=O)C[C@@](O)(C(=O)CO)C[C@@H]3O[C@H]1C[C@H](N)[C@H](O)[C@H](C)O1 [DOXORUBICIN] | 0.04 µM | 0.4 µM |  |  |
| C=CC(=C)CC[C@]1(C)[C@H](C)[C@@H](OC(=O)/C=C\C=C\CCCCC)[C@H](OC(C)=O)[C@@]23C(=C[C@H](OC(C)=O)C[C@@H]12)[C@@H](OC(C)=O)O[C@@H]3OC(C)=O | > 5 µM | > 5 µM | > 5 µM | > 5 µM |
| C=CC(=C)CC[C@]1(C)[C@H](C)[C@@H](OC(=O)/C=C\C=C\CCCCC)[C@H](OC(C)=O)[C@@]23C(=C[C@H](O)C[C@@H]12)[C@@H](OC(C)=O)O[C@@H]3OC(C)=O (relative stereo) [CASEARUPESTRIN D] | 0.25 µM | 0.43 µM | 0.93 µM | 0.25 µM |
| C=CC(=C)CC[C@]1(C)[C@H](C)[C@@H](OC(=O)/C=C\C=C\CCCCC)[C@H](O)[C@@]23C(=C[C@H](O)C[C@@H]12)[C@@H](OC)O[C@@H]3OC(C)=O (relative stereo) [CASEARUPESTRIN C] | > 5 µM | > 5 µM | > 5 µM | > 5 µM |
| C=CC(=C)CC[C@]1(C)[C@H](C)[C@@H](OC(C)=O)[C@H](OC(=O)/C=C\C=C\CCCCC)[C@@]23C(=C[C@H](OC(C)=O)C[C@@H]12)[C@@H](OC(C)=O)O[C@@H]3OC(C)=O | 4.3 µM | > 5 µM | > 5 µM | > 5 µM |
| C=CC(=C)CC[C@]1(C)[C@H](C)[C@@H](OC(=O)/C=C\C=C\CCCCC)[C@H](O)[C@@]23C(=C[C@H](O)C[C@@H]12)[C@@H](OC(C)=O)O[C@@H]3OC(C)=O (relative stereo) [CASEARUPESTRIN B] | 0.85 µM | 0.8 µM | 1.3 µM | 0.28 µM |
| C=CC(=C)CC[C@]1(C)[C@H](C)[C@@H](O)[C@H](OC(=O)/C=C\C=C\CCCCC)[C@@]23C(=C[C@H](O)C[C@@H]12)[C@@H](OC(C)=O)O[C@@H]3OC(C)=O (relative stereo) [CASEARUPESTRIN A] | 0.1 µM | 0.36 µM | 0.36 µM | 0.13 µM |
